Experimental data from ChEMBL document CHEMBL1156069, “Optimising metabolic stability in lipophilic chemical space: the identification of a metabolically stable pyrazolopyrimidine CRF-1 receptor antagonist” (Bioorg Med Chem Lett, 2009).

Tests used:
Liver microsomes [1] = assay: Intrinsic clearance in rat liver microsomes assessed per mg of protein; type: ADME, Microsome
Liver microsomes [2] = assay: Intrinsic clearance in human liver microsomes assessed per mg of protein; type: ADME, Microsome
[3] = target: T1, Corticotropin-releasing factor receptor 1 (Homo sapiens, UniProt P34998); assay: Antagonist activity at human recombinant CRF1 receptor expressed in CHO cells assessed as inhibition of CRF-induced cAMP production; type: functional, cell-based
T1 sequence (P34998 whole entry): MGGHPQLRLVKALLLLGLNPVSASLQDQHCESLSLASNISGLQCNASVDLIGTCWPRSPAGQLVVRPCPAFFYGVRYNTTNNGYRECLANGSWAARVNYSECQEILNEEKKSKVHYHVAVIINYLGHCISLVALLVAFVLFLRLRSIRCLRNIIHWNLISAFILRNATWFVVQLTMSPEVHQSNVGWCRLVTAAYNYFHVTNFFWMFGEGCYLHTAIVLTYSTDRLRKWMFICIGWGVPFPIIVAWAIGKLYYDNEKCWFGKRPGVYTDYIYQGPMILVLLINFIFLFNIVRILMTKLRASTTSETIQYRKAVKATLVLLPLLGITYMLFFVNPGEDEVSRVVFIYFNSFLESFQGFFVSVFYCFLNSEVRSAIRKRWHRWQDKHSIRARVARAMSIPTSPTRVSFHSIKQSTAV
Method in brief: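 CHO cells stably expressing recombinant human CRF-1, grown in DMEM:F12 with 10% FBS, 1% Glutamax and Geneticin at 37 °C, 5% CO2 to 70% confluence. hCRF (10 nM final) added with compound to 10,000 cells/well in PBS with IBMX. cAMP read by enzyme-fragment complementation kit. 0.5-log serial dilutions, repeated tests, 4-parameter logistic IC50. Ki by Cheng–Prusoff from agonist EC50 measured the same day.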

[4] = Clearance in rat at 0.1 mg/kg, iv and 5 mg/kg, po; type: ADME, organism-based; conditions: in vivo
[5] = Chemical stability of the compound; type: physicochemical
[6] = Volume of distribution in rat at 0.1 mg/kg, iv and 5 mg/kg, po; type: ADME, organism-based; conditions: in vivo
[7] = Bioavailability in rat at 0.1 mg/kg, iv and 5 mg/kg, po; type: ADME, organism-based; conditions: in vivo
[8] = Half life in rat at 0.1 mg/kg, iv and 5 mg/kg, po; type: ADME, organism-based; conditions: in vivo
[9] = Chemical stability at pH 1.2 assessed as compound remaining at 50 degC after 14 days; type: physicochemical; conditions: buffer, read-out: Stability

| clearance (Liver microsomes [1]) [µL/min/mg] | clearance (Liver microsomes [2]) [µL/min/mg] | Ki [3] [nM] | clearance [4] [mL/min/kg] | Stability [5] | Vd [6] [L/kg] | bioavailability [7] [%] | half-life [8] [h] | remaining at 336 h [9] [%] | Compound |
| --- | --- | --- | --- | --- | --- | --- | --- | --- | --- |
| 41 | 23 | 76 |  |  |  |  |  |  | CCC[C@H](CO)Nc1nc(C)nc2c1c(C)nn2-c1ccc(OC)cc1C |
| 24 | < 12 | 35 |  |  |  |  |  |  | COc1ccc(-n2nc(C)c3c(NC(C4CC4)C4CC4)nc(C)nc32)c(C)c1 |
| 22 | 18 | 1410 |  |  |  |  |  |  | CCCN(CC(=O)N(C)C)c1nc(C)nc2c1c(C)nn2-c1ccc(OC)cc1C |
| 58 | 29 | 124 |  |  |  |  |  |  | CCCNCc1nc(Nc2nc(C)nc3c2c(C)nn3-c2ccc(OC)cc2C)no1 |
| 23 | < 7 | 1130 |  |  |  |  |  |  | CC[C@H](CO)Nc1nc(C)nc2c1c(C)nn2-c1ccc(OC)cc1C |
| < 11 | 147 | 101 |  |  |  |  |  |  | CCCN(CCOC)c1nc(C)nc2c1c(C)nn2-c1ccc(C#N)cc1C |
| 104 | 117 | 117 |  |  |  |  |  |  | CCN(CCOC)c1nc(C)nc2c1c(C)nn2-c1ccc(OC)cc1C |
| 27 | < 7 | 620 |  |  |  |  |  |  | CC[C@@H](CO)Nc1nc(C)nc2c1c(C)nn2-c1ccc(OC)cc1C |
| 23 | 172 | 13 |  |  |  |  |  |  | CCCN(CCOC)c1nc(C)nc2c1c(C)nn2-c1ccc(OC)cc1C |
| 40 | 34 | 996 |  |  |  |  |  |  | CCCNCc1nnc(Nc2nc(C)nc3c2c(C)nn3-c2ccc(OC)cc2C)o1 |
| 387 | 16 | 132 |  |  |  |  |  |  | CCCN(CCOC)c1nc(C)nc2c1cnn2-c1ccc(OC)cc1C |
| 163 | 117 | 43 |  |  |  |  |  |  | CCCN(CCOC)c1nc(C)nc2c1c(C)nn2-c1ccc(OC)nc1C |
| 159 | 218 | 17 |  |  |  |  |  |  | CCCN(CCOC)c1nc(C)nc2c1c(C)nn2-c1ccc(OC)nc1OC |
| 246 | 15 | 85 |  |  |  |  |  |  | CCC(CC)Nc1nc(C)nc2c1cnn2-c1ccc(OC)cc1C |
| 47 | 66 | 193 |  |  |  |  |  |  | COCCN(CCOC)c1nc(C)nc2c1c(C)nn2-c1ccc(OC)cc1C |
| 90 | 86 | 74 |  |  |  |  |  |  | CCCN(CCOC)c1nc(C)nc2c1c(C)nn2-c1ccc(OC)cc1OC |
| 206 | 160 | 183 |  |  |  |  |  |  | CCCN(CCOC)c1nc(C)nc2c1c(C)nn2-c1cnc(N(C)C)cc1C |

Second part, the compound before the results:

| Compound | clearance (Liver microsomes [1]) [µL/min/mg] | clearance (Liver microsomes [2]) [µL/min/mg] | Ki [3] [nM] | clearance [4] [mL/min/kg] | Stability [5] | Vd [6] [L/kg] | bioavailability [7] [%] | half-life [8] [h] | remaining at 336 h [9] [%] |
| --- | --- | --- | --- | --- | --- | --- | --- | --- | --- |
| CCC(CC)Nc1nc(C)nc2c1c(C)nn2-c1ccc(OC)cc1C | 72 | 64 | 42 |  |  |  |  |  |  |
| CCCN(CCO)c1nc(C)nc2c1c(C)nn2-c1ccc(OC)cc1C | 117 | 80 | 129 |  |  |  |  |  |  |
| CC[C@H](COC)Nc1nc(C)nc2c1c(C)nn2-c1ccc(OC)cc1C | 53 | 37 | 210 |  |  |  |  |  |  |
| CCCNCc1cncn1Nc1nc(C)nc2c1c(C)nn2-c1ccc(OC)cc1C | 85 | 196 | 2500 |  |  |  |  |  |  |
| CCCN(CCOC)c1nc(C)nc2c1c(C)nn2-c1ccc(C(N)=O)cc1C | 22 | 17 | 275 |  |  |  |  |  |  |
| CCCNCc1nccn1Nc1nc(C)nc2c1c(C)nn2-c1ccc(OC)cc1C | 67 | 96 | 400 |  |  |  |  |  |  |
| CCCNCc1noc(Nc2nc(C)nc3c2c(C)nn3-c2ccc(OC)cc2C)n1 | 66 | 51 | 84 |  |  |  |  |  |  |
| CCC[C@@H](CO)Nc1nc(C)nc2c1c(C)nn2-c1ccc(OC)cc1C | 36 | 10 | 574 |  |  |  |  |  |  |
| COc1ccc(-n2ncc3c(NC(C4CC4)C4CC4)nc(C)nc32)c(C)c1 | 25 | < 11 | 32 | 27 | Stable | 7 | 43 | 1.9 | 51 |
| CCCCN(CC)c1nc(C)nc2c1c(C)nn2-c1c(C)cc(C)cc1C |  | > 320 | 9 |  |  |  |  |  |  |
| CCCN(CCOC)c1nc(C)nc2c1c(C)nn2-c1ccc(C(N)=O)nc1C | 13 | 38 | 577 |  |  |  |  |  |  |
| CC[C@@H](COC)Nc1nc(C)nc2c1c(C)nn2-c1ccc(OC)cc1C | 105 | 52 | 135 |  |  |  |  |  |  |
| CCCN(CCOC)c1nc(C)nc2c1c(C)nn2-c1ccc(C#N)cc1C#N | 166 | 151 | 632 |  |  |  |  |  |  |
